# PG9 binder: binders of HIV-1 gp120 antibody PG9, primary screen, biochemical, TR-FRET. HIV-1 gp120 / PG9 antibody interaction. TR-FRET gp120-PG9 antibody binding. inhibition, % at 6.7 µM. 0.43% of 360,000 active; in the data active = inhibition above about 8.5%
# MC4R barr agon: MC4R agonists recruiting beta-arrestin, primary screen, cell-based, luminescence, agonist arm of biased-ligand search | Melanocortin receptor 4 (Homo sapiens), P32245 | U2OS MC4R beta-arrestin complementation; percent of melanotan II response, DMSO zero | activation, % at 8.9 µM | 0.98% of 360,000 active;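 active = activation above a per-plate cutoff, the mean activation of sample wells on that plate plus 3 SD, cut at about 8% in these data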
# Target sequence (P32245 whole entry, looked up): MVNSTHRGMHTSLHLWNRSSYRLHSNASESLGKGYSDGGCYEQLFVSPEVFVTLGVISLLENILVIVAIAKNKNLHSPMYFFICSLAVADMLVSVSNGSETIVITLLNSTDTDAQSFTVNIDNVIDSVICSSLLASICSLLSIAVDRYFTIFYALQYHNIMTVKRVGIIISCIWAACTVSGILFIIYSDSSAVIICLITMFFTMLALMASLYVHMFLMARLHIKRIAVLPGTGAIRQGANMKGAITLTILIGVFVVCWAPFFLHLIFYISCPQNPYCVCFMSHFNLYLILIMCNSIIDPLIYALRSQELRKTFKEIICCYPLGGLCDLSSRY
# Rev-erbA mod: modulators of Rev-erb alpha DNA binding, primary screen, biochemical, FITC-DNA, fluorescence polarization, uHTS | AID 1259318, 2017 | activity, % at 10 µM | Rev-erbα–FITC-DNA binding, 90 min | Nuclear receptor subfamily 1 group D member 1 (Homo sapiens), P20393 | 0.79% of 370,000 active;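 active = activity above about 14%, limit read from the data; passing the limit was not always enough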;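 also: 0% = DMSO wells with 35 nM protein and 100% = DMSO wells with 750 nM protein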
# NR2E3 ag-1: NR2E3 agonists in two-hybrid cells, primary screen, cell-based, luminescence, CHO-S, Gal4-NCOR/VP16-NR2E3; Photoreceptor-specific nuclear receptor (Homo sapiens), Q9Y5X4; luciferase; inhibition of corepressor binding, % at 3.98 µM; 0.35% of 360,000 active; AID 602229, 2012;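 active = inhibition above the mean of all tested compounds plus 3 SD, cut at about 70% in these data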;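 also: 0% = DMSO with NR2E3 transfected cells and 100% = cells lacking NR2E3 construct; higher means lower luciferase signal from less NR2E3 corepressor binding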
# NR2E3 ag-2: inhibitors of NR2E3-RetCOR corepressor binding, primary screen, NR2E3 agonist project, biochemical, TR-FRET, GST-NR2E3, biotin-RetCOR; Photoreceptor-specific nuclear receptor (Homo sapiens), Q9Y5X4; 1536-well; inhibition of corepressor binding, % at 4.78 µM; 0.12% of 320,000 active;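 active = percent inhibition above the cutoff of mean plus 3 SD of all tested compounds, set per screening campaign, cut at about 20% in these data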;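 also: 0% = DMSO wells and 100% = biotin wells as full block of FRET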
#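 system = GST-tagged NR2E3 plus biotinylated RetCOR corepressor | input = 1.35 nM GST-NR2E3 | also added = 7 nM biotin-RetCOR | schedule = 5 h incubation at 4 °C | measured by = TR-FRET with europium anti-GST and streptavidin-D2, 340 nm excitation | read-out = percent loss of FRET ratio relative to control wells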
# MC4R antag cAMP: MC4R antagonists of cAMP signaling, primary screen, cell-based, TR-FRET, antagonist arm of biased-ligand search. inhibition, % at 6.5 µM. 0.48% of 360,000 active. MC4R-expressing cells, MTII-stimulated cAMP, LANCE TR-FRET. AID 540295, 2011. Melanocortin receptor 4 (Homo sapiens), P32245;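 active = inhibition above its plate's cutoff, the mean of tested wells on that plate plus 3 SD, cut at about 29% in these data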;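 also: 0% = Melanotan II alone and 100% = Melanotan II plus saturating MCL0020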
#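 Test system: U2OS cells stably expressing human melanocortin 4 receptor (MC4R); also added: Melanotan II challenge; compound: 6.5 µM single dose; timing: 30-min compound preincubation, 1-h Melanotan II challenge, 1-h detection, room temperature; signal: Eu-cAMP/anti-cAMP TR-FRET, emission 671 nm; repeats: one well per compound, no replicates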
# Active calls of the source: *; . = not tested or not shown. In the library only some 2.7% were active in any assay of this set; here they are far more common.
SMILES,PG9 binder,MC4R barr agon,Rev-erbA mod,NR2E3 ag-1,NR2E3 ag-2,MC4R antag cAMP
O=C(COc1ccccc1Br)Nc1ccccc1C(F)(F)F,-2,9.4*,4,-20,-4,-2
NC(CCc1ccccc1)c1csc(NC(=O)NCC2CCCCC2)n1 (centres undefined),0,8.7*,9,0,.,3
O=C(NC1CCCCN(Cc2ccc(Cl)cc2)C1=O)c1ccccc1-c1ccc(Cl)c(Cl)c1 (centres undefined),.,.,7,.,.,.
Cc1ccc(S(=O)(=O)Cc2cc(F)c([N+](=O)[O-])cc2[N+](=O)[O-])cc1,.,2,.,5,5,31*
O=C(O)C1C2CCC(C2)C1C(=O)Nc1ccccc1 (centres undefined),2,-1,1,-25,1,9
Cc1ccc(-c2nc3c(C)cc(Br)cn3c2Cc2ccccc2C(F)(F)F)cc1,0,.,20,.,.,.
COc1ccc(N2Cc3cccc(C(=O)NC(C)CCc4ccco4)c3C2=O)cc1 (centres undefined),0,0,-18,-42,2,-1
COc1ccc(C(=O)N2N=C(c3cccs3)CC2c2ccccc2O)cc1 (centres undefined),2,12*,-1,-20,3,5
CCc1ccc(OCC(=O)Nc2ccc(S(=O)(=O)N3CCCC3)cc2)c(Br)c1,-1,21*,-7,-21,2,14
CC(C)Oc1ccc(CNC(=O)CC(c2ccccc2)c2cc(Cl)ccc2O)cc1 (centres undefined),2,9.3*,-3,-12,7,10
Cc1ccc(C(=O)CSc2nnc(-c3c[nH]c4ccccc34)o2)cc1,-1,8.2*,-3,-6,0,2
C=CCOc1ccc(CC(=O)O)cc1Cl,.,.,8,.,.,.
COc1ccc(C=NNc2nc3ccccc3s2)cc1,-1,9.1*,-5,-138,.,-8
Cc1[nH]c(=O)[nH]c(=O)c1S(=O)(=O)Nc1ccc(Cl)c([N+](=O)[O-])c1,-2,0,-10,1,1,12
COc1cc(CNCCc2c[nH]c3ccccc23)ccc1OCc1ccc(F)cc1,-2,9.2*,-1,23,3,-2
COC(=O)C(=N/Nc1ccccc1C(=O)OC)/C(C)=N/O,0,8.8*,3,21,2,-1
O=C(COC(=O)c1cc(C(F)(F)F)cc(C(F)(F)F)c1)NCc1ccc(Cl)cc1,-1,8.7*,-3,-3,-4,-1
Cc1ccc(S(=O)(=O)NC(C)(C)CN2CCC(Cc3ccccc3)CC2)cc1,0,8.4*,0,37,6,16
Cc1cccc(C)c1OCc1nc2ccccc2c(=O)n1/N=C/c1c[nH]c2ccccc12,0,2,1,4,3,9
COc1ccc(C(=O)OC(C)CN2CCOCC2)cc1 (centres undefined),-2,-3,-6,-21,-2,11
CCN(CC)C(=O)c1ccc(C)c(Br)c1,2,-2,0,0,4,3
Cc1oc2c(C)c(O)ccc2c(=O)c1-c1cnn(-c2ccccc2)c1,-1,29*,0,-30,-1,3
CC(=O)Nc1ccc2nc(NC(=O)c3cccnc3)sc2c1,1,-1,0,-26,1,4
CC(Sc1ccc(S(=O)(=O)N2CCOCC2)cn1)C(=O)Nc1ccc(Cl)cc1Cl (centres undefined),-2,0,3,-2,-2,10
Nc1cccc2[nH]c(C(F)(F)F)nc12,-2,-4,-6,4,-4,20
SMILES,PG9 binder,MC4R barr agon,Rev-erbA mod,NR2E3 ag-1,NR2E3 ag-2,MC4R antag cAMP
CN(C)c1cc(N/N=C\c2ccccc2)nc(N(C)C)n1,-2,8.5*,2,23,-4,13
Cc1ccc(-n2[nH]c(C)c(C=Nc3ccc4[nH]c(=O)[nH]c4c3)c2=O)cc1C,-1,16*,-4,-40,-1,7
CC(=O)OCC1OC(n2cc(F)c(=O)[nH]c2=O)C(OC(C)=O)C1OC(C)=O (centres undefined),2,-1,-5,12,-1,14
COc1ccc(C(=O)Oc2ccc3ccc(=O)oc3c2)cc1,0,2,-6,-33,-3,6
O=C(Nc1nc2c(Cl)cccc2s1)c1ccc([N+](=O)[O-])o1,-2,1,-10,-25,0,13
O=S(=O)(Nc1cccnc1)c1ccccc1,0,-1,-1,-24,2,6
Cc1ccc(Cl)cc1N1CCN(C(=O)CSc2nnc3n2C(C)(C)Cc2ccccc2-3)CC1,-1,-3,3,87*,0,8
CCCCOc1ccc(C(=O)NNC(=O)C2C3CCC(C3)C2C(=O)O)cc1 (centres undefined),-1,-3,-2,-42,-3,2
Cc1ccc(C(=O)Nc2cccc(C(F)(F)F)c2)cc1NC(=O)c1csc(-c2ccncc2)n1,.,-1,.,-24,3,22
CCCSc1ccc([C@H]2N[C@@](Cc3ccccc3)(C(=O)OC)[C@H]3C(=O)N(CC)C(=O)[C@@H]23)cc1,0,0,4,-4,-3,0
COc1ccc(C(=O)NC(=S)Nc2ccc([N+](=O)[O-])cc2C)cc1OC,0,8.9*,1,-34,4,-1
O=C(NNS(=O)(=O)c1ccccc1C(F)(F)F)c1cccc(S(=O)(=O)Nc2ccccc2Cl)c1,-2,-3,-1,-15,1,11
O=C(Oc1ccc(-c2csnn2)cc1)C1CC1,0,1,-3,26,0,2
Cc1ccc(N2C(=O)C3CC(c4ccccc4)=C4C5C=CC(C6C(=O)N(c7ccc(C)cc7)C(=O)C56)C4C3C2=O)cc1 (centres undefined),2,8.6*,3,-1,1,13
CCOC(=O)N/N=C/c1cn(Cc2ccc(Cl)cc2)c2ccccc12,-4,8.8*,3,-9,0,-5
CS(=O)(=O)N(Cc1ccc(Cl)cc1)c1ccc(C(=O)NCC2CCCO2)cc1 (centres undefined),-1,-1,2,3,-1,2
O=C(COC(=O)/C=C/c1ccc(S(=O)(=O)N2CCc3ccccc32)cc1)NC1CCS(=O)(=O)C1 (centres undefined),-2,-3,9,-19,1,-4
Cn1nc(C(=O)Nc2ccccc2Cl)cc1C(=O)Nc1ccccc1Cl,-2,9.3*,0,-23,-2,4

# Source: PubChem
